# Results: ChEMBL document CHEMBL4765399, “Design, synthesis, and biological evaluation of 5-((8-methoxy-2-methylquinolin-4-yl)amino)-1H-indole-2-carbohydrazide derivatives as novel Nur77 modulators” (Eur J Med Chem, 2020)
# Activity calls are given as the source filed them. The calls are words filed in the database; no cut-off is given here.
# Key:
# HepG2 [1] = test: Induction of morphological changes in human HepG2 cells assessed as reduction in cell number at 1 to 2 uM incubated for 6 to 12 hrs by phase contrast microscopic analysis; format: functional, cell-based; settings: dose 1-2 µM, time 6-12 hrs
# Outline: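 HepG2 cells given graded concentrations; morphology monitored at set time points by phase-contrast optical microscopy.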
# HepG2 [2] = test: Induction of apoptosis in human HepG2 cells assessed as Bax/Bcl-2 ratio at 2 uM pretreated with ER stress inhibitor, 4-PBA for 2 hrs followed by incubation with compound for 12 hrs by Western blot analysis; format: functional, cell-based
# HepG2 [3] = test: Antitumor activity against human HepG2 cells xenografted in BALB/c mouse assessed as reduction in PCNA expression in tumor tissue at 10 to 20 mg/kg/day, ip for 15 days by immunocytochemistry staining; format: functional, organism-based; settings: dose 10-20 mg/kg/day, time 15.0 day
# Outline: (§1)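 HepG2 cells (5×10^6) injected subcutaneously into flanks of 4-week-old male Balb/c nude mice. At about 100 mm³, 15 mice were randomized to vehicle, 10 or 20 mg/kg i.p. once daily for 15 days. Tumors were then excised for immunostaining of paraffin sections (5 μm) or for western blot.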
# HepG2 [4] = test: Disruption of mitochondrial membrane potential in human HepG2 cells assessed as green fluorescence intensity at 2 uM incubated for 12 hrs by JC-1 staining based flow cytometry (reference value: 41669 units); format: functional
# HepG2 [5] = test: Antitumor activity against human HepG2 cells xenografted in BALB/c mouse assessed as tumor growth inhibition at 20 mg/kg/day, ip administered for 15 days; format: functional; settings: 360 h, time 15 day
# Outline: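 Subcutaneous flank xenograft of 5×10^6 HepG2 cells in 4-week-old male Balb/c nude mice. At about 100 mm³, 15 mice were randomized into three groups: vehicle, 10 or 20 mg/kg i.p. daily for 15 days. Tumor size was measured every day, and tumors were excised and weighed at the end.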
# HepG2 [6] = test: Induction of endoplasmic reticulum stress in human HepG2 cells assessed as increase in CHOP protein expression incubated for 12 hrs by Western blot analysis; format: functional, cell-based; settings: dose 0.5-2 µM
# Outline: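 HepG2, QGY-7703 and SMMC-7721 treated with graded concentrations for 12 h. Lysed in RIPA with inhibitors; 40-80 µg protein separated by SDS-PAGE, blotted to nitrocellulose, blocked 1 h in 5% milk, primary antibodies overnight (LC3, Beclin1, Bip, CHOP, TRB3), HRP secondaries, chemiluminescence.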
# HepG2 [7] = test: Antitumor activity against human HepG2 cells xenografted in BALB/c mouse assessed as induction of autophagy by measuring increase in Beclin1 level in tumor tissue at 10 to 20 mg/kg/day, ip administered for 15 days by immunohistochemical analysis; format: functional, organism-based; settings: dose 10-20 mg/kg/day, time 15.0 day; outline: as §1
# [8] = target: Nuclear receptor subfamily 4immunitygroup A member 1 (Homo sapiens, UniProt P22736); test: Binding affinity to Nur77 ligand binding domain (unknown origin) assessed as decrease in fluorescence intensity of protein at 332 nm at 0.2 to 4 uM by fluorescence titration based analysis; settings: filed as modulator, dose 0.2-4 µM
# Outline: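 Intrinsic tryptophan fluorescence quench: 1 μM Nur77-LBD titrated with 0–4 μM ligand in about 0.2 μM steps (20 points). After 30 min at room temperature, read at 25 °C, excitation 280 nm, emission 340 nm. KD fitted to a two-state 1:1 complex model.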
# HepG2 [9] = test: Induction of apoptosis in human HepG2 cells assessed as early apoptotic cells at 2 uM incubated for 12 hrs by Annexin V-FITC/PI staining based flow cytometry (reference value: 3.99 to 5.35%); format: functional
# HepG2 [10] = test: Induction of autophagy in human HepG2 cells assessed as increase in LC3-II expression at 2 uM measured after 4 to 6 hrs by Western blot analysis; format: functional, cell-based; settings: time 4-6 hrs
# Outline: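 HepG2 exposed to 2.0 µM over a time course; Nur77, Bip, p-EIF2a, TRB3 and LC3 levels followed by Western blot of RIPA lysates.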
# HepG2 [11] = test: Antiproliferative activity against human HepG2 cells assessed as reduction in cell viability incubated for 48 hrs by MTT assay; format: functional, cell-based; settings: HepG2, 48 h
# Outline: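 MTT assay after 48 h exposure at six concentrations, range chosen by cytotoxicity. Inhibition = (ODcontrol − ODtest)/ODcontrol × 100%; IC50 is the concentration halving OD versus untreated cells. Means ± SD of three independent determinations. HepG2 and SMMC-7721 grown in DMEM, QGY-7703 and LO2 in RPMI 1640, with 10% FBS at 37 °C.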
# HepG2 [12] = test: Disruption of mitochondrial membrane potential in human HepG2 cells transfected with shNur77 assessed as red fluorescence intensity at 2 uM incubated for 12 hrs by JC-1 staining based flow cytometry (reference value: 21319 units); format: functional
# HepG2 [13] = test: Induction of apoptosis in human HepG2 cells assessed as cleaved PARP expression at 2 uM pretreated with autophagy inhibitor, 3-methyladenine for 2 hrs followed by incubation with compound for 12 hrs by Western blot analysis; format: functional, cell-based
# Outline: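 HepG2 cells grown to confluence were pretreated 2 h with 2 mM 3-MA (autophagy inhibitor) or 2 mM 4-PBA (ER stress inhibitor), then exposed to compound for 12 h. Proteins (40–80 µg, RIPA lysate) were resolved by SDS-PAGE and blotted for PARP, cleaved caspase-3/-9, Bcl-2 and Bax, with chemiluminescent detection.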
# HepG2 [14] = test: Induction of endoplasmic reticulum stress in Nur77 […] human HepG2 cells assessed as bip protein expression at 2 uM incubated for 6 to 12 hrs by Western blot analysis; format: functional, cell-based; settings: time 6-12 hrs
# Outline: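 HepG2 and shNur77 HepG2 exposed to DMSO or 2.0 µM for 6 and 12 h; lysates immunoblotted for TRB3, Bip, CHOP and Nur77 (SDS-PAGE, nitrocellulose, overnight primary antibodies, HRP secondary, chemiluminescence).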
# HepG2 [15] = test: Upregulation of RXRalpha expression in human HepG2 cells at 2 uM incubated for 2 to 12 hrs by Western blot analysis; format: functional, cell-based; settings: time 2-12 hrs
# Outline: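 HepG2 cells given 2.0 µM for the indicated times. RXRα, RARγ and Nur77 detected by western blot: RIPA lysis with protease and phosphatase inhibitors, 40-80 µg protein by SDS-PAGE, nitrocellulose, 5% milk block, primary antibody overnight, HRP secondary, chemiluminescence read-out.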
# HepG2 [16] = test: Induction of autophagy in Nur77 knockout human HepG2 cells assessed as increase in LC3-II expression at 2 uM measured after 6 to 12 hrs by Western blot analysis; format: functional, cell-based; settings: time 6-12 hrs
# Outline: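 Scrambled-control and shNur77 HepG2 given DMSO or 2.0 µM for 6 or 12 h; immunoblotting of RIPA lysates for LC3, Beclin1 and Nur77 after SDS-PAGE and nitrocellulose transfer, chemiluminescent detection.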
# HepG2 [17] = test: Induction of endoplasmic reticulum stress in human HepG2 cells assessed as increase in PDI protein expression at 2 uM incubated for 6 hrs by confocal microsocopic analysis; format: functional, cell-based
# Outline: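 HepG2, or HepG2 plus shNur77 HepG2, treated with 2.0 µM for 6 h, fixed in 4% paraformaldehyde 20 min, permeabilised 0.1% Triton X-100, blocked in 5% BSA, stained with PDI antibody and imaged by confocal fluorescence microscopy.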
# HepG2 [18] = test: Antitumor activity against human HepG2 cells xenografted in BALB/c mouse assessed as induction of ER stress by measuring increase in bip level in tumor tissue at 10 to 20 mg/kg/day, ip administered for 15 days by immunohistochemical analysis; format: functional, organism-based; settings: dose 10-20 mg/kg/day, time 15.0 day; outline: as §1
# Chain of Nuclear receptor subfamily 4immunitygroup A member 1 (P22736 whole entry, the tested form may be a part): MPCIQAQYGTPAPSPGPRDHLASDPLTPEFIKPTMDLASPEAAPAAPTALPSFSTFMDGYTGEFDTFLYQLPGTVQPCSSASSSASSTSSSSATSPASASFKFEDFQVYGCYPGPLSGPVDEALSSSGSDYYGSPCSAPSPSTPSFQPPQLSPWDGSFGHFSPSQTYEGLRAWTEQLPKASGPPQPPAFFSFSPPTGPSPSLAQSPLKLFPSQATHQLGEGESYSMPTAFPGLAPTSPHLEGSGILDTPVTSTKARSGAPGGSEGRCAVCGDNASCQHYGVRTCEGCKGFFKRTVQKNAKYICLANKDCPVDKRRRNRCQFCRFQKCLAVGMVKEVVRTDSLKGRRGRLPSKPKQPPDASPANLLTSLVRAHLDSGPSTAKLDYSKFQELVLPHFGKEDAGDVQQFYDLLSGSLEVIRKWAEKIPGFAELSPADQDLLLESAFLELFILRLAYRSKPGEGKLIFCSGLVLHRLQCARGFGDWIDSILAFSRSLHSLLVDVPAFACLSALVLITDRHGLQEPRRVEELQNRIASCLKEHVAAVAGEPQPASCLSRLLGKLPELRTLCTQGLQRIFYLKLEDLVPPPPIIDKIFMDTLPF
smiles,measurement,setting,value
COc1cccc2c(Nc3ccc4[nH]c(C(=O)N/N=C/c5ccc(SC)cc5)cc4c3)cc(C)nc12,Activity,HepG2 [1],Active
same,Activity,HepG2 [2],inactive
same,Activity,HepG2 [3],Active
same,Activity,HepG2 [4],71731 U
same,inhibition in vivo at 20 mg/kg/day,HepG2 [5],62.4%
same,Activity,HepG2 [6],Dose-dependent effect
same,Activity,HepG2 [7],Active
same,Activity,[8],Active
same,Activity,HepG2 [9],13%
same,Activity,HepG2 [10],Active
same,IC50,HepG2 [11],600 nM
same,Activity,HepG2 [12],18938 U
same,Activity,HepG2 [13],inactive
same,Activity,HepG2 [14],inactive
same,Activity,HepG2 [15],inactive
same,Activity,HepG2 [16],inactive
same,Activity,HepG2 [17],Active
same,Activity,HepG2 [18],Active
